This note sets out measurements from ChEMBL document CHEMBL1147382, “Cytotoxic constituents from Hyptis verticillata” (J Nat Prod, 1993).

In brackets after ≈: the same amount, converted by molar mass.

Tested on in the first data set: not listed separately
The experiment in a line: Antimitotic activity in rat ASK cells assessed as reversal of astrocyte formation at 20 ug/mL. The data set is classed as functional.
Details: not given
The method in brief:
(§1)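 Cultured rat glioma (ASK) cells were used, following Swanson et al. The antimitotic read-out was the dose giving 100% reversal of astrocyte conversion. Pure lignans were tested across a range of concentrations.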
For `COc1cc(-c2c3c(cc4cc5c(cc24)OCO5)COC3=O)cc(OC)c1OC` [DEOXYDEHYDROPODOPHYLLOTOXIN], the Activity amounted to 0%.
Turning to `COc1cc([C@@H]2c3cc4c(cc3C[C@@H]3COC(=O)[C@H]32)OCO4)cc(OC)c1OC` [ISODEOXYPODOPHYLLOTOXIN], the Activity was determined as 100%.

In the next data set the test system is P388. Description: Cytotoxicity in mouse P388 cells. In kind it is functional. As to conditions: read-out: ED50 (the source's name).
For `COc1cc(-c2c3c(cc4cc5c(cc24)OCO5)COC3=O)cc(OC)c1OC` [DEOXYDEHYDROPODOPHYLLOTOXIN], the EC50 was more than 5 µg/mL.
Still for that read-out and setting: the figure for `COc1cc([C@@H]2c3cc4c(cc3C[C@@H]3COC(=O)[C@H]32)OCO4)cc(OC)c1OC` [ISODEOXYPODOPHYLLOTOXIN] is more than 20 µg/mL.

Tested on in another data set: not listed separately
The experiment in a line: Cytotoxicity against human KBV1 cells. In kind it is functional. The following applies: KB-V1, read-out: ED50 (the source's name).
As for `COc1cc(-c2c3c(cc4cc5c(cc24)OCO5)COC3=O)cc(OC)c1OC` [DEOXYDEHYDROPODOPHYLLOTOXIN], the EC50 is more than 20 µg/mL.
Same read-out and setting: the figure for `COc1cc([C@@H]2c3cc4c(cc3C[C@@H]3COC(=O)[C@H]32)OCO4)cc(OC)c1OC` [ISODEOXYPODOPHYLLOTOXIN] is 11.5 µg/mL (≈ 28.9 µM).

Tested on in the next data set: not listed separately
Description: Cytotoxicity against human BC1 cells. As to conditions: read-out: ED50 (the source's name). The data set is classed as functional.
For the molecule `COc1cc(-c2c3c(cc4cc5c(cc24)OCO5)COC3=O)cc(OC)c1OC` [DEOXYDEHYDROPODOPHYLLOTOXIN], the EC50 was more than 20 µg/mL.
The same measure, in the same setting: the figure for `COc1cc([C@@H]2c3cc4c(cc3C[C@@H]3COC(=O)[C@H]32)OCO4)cc(OC)c1OC` [ISODEOXYPODOPHYLLOTOXIN] is 17.5 µg/mL (≈ 43.9 µM).

Tested on in a further data set: not listed separately
Description: Antimitotic activity in rat ASK cells assessed as reversal of astrocyte formation at 100 ug/mL. In kind it is functional.
Details: not given
The method in brief: as §1
In the case of `COc1cc(-c2c3c(cc4cc5c(cc24)OCO5)COC3=O)cc(OC)c1OC` [DEOXYDEHYDROPODOPHYLLOTOXIN], the Activity was 100%.
Still for that read-out and setting: with `COc1cc([C@@H]2c3cc4c(cc3C[C@@H]3COC(=O)[C@H]32)OCO4)cc(OC)c1OC` [ISODEOXYPODOPHYLLOTOXIN] the figure was 100%.

Tested on in a further data set: not listed separately
Description: Toxicity in brine shrimp. The data set is classed as organism-based. The following applies: artemia, in vivo.
For orientation: LC50 means the concentration lethal to half of the exposed cells or organisms. High values mean lower toxicity, low ones greater toxicity. For `COc1cc(-c2c3c(cc4cc5c(cc24)OCO5)COC3=O)cc(OC)c1OC` [DEOXYDEHYDROPODOPHYLLOTOXIN], the LC50 is more than 500 µg/mL.
As to `COc1cc([C@@H]2c3cc4c(cc3C[C@@H]3COC(=O)[C@H]32)OCO4)cc(OC)c1OC` [ISODEOXYPODOPHYLLOTOXIN], the LC50 was more than 500 µg/mL.

Tested on in another data set: not listed separately
The experiment in a line: Antimitotic activity in rat ASK cells assessed as reversal of astrocyte formation at 0.0064 ug/mL. The data set is classed as functional.
Details: not given
Put shortly:
as §1
Regarding `COc1cc([C@@H]2c3cc4c(cc3C[C@@H]3COC(=O)[C@H]32)OCO4)cc(OC)c1OC` [ISODEOXYPODOPHYLLOTOXIN], the Activity came out at 0%.

A further data set deals with HT. The experiment in a line: Cytotoxicity against human HT cells. The following applies: read-out: ED50 (the source's name). The data set is classed as functional.
For the molecule `COc1cc(-c2c3c(cc4cc5c(cc24)OCO5)COC3=O)cc(OC)c1OC` [DEOXYDEHYDROPODOPHYLLOTOXIN], the EC50 is more than 20 µg/mL.
Same read-out and setting: with `COc1cc([C@@H]2c3cc4c(cc3C[C@@H]3COC(=O)[C@H]32)OCO4)cc(OC)c1OC` [ISODEOXYPODOPHYLLOTOXIN] the figure was 10.7 µg/mL (≈ 26.9 µM).

In the next data set the test system is Col2. The experiment in a line: Cytotoxicity against human Col2 cells. The data set is classed as functional. The following applies: read-out: ED50 (the source's name).
As to `COc1cc(-c2c3c(cc4cc5c(cc24)OCO5)COC3=O)cc(OC)c1OC` [DEOXYDEHYDROPODOPHYLLOTOXIN], the EC50 stood at 16.7 µg/mL (≈ 42.3 µM).
Still for that read-out and setting: with `COc1cc([C@@H]2c3cc4c(cc3C[C@@H]3COC(=O)[C@H]32)OCO4)cc(OC)c1OC` [ISODEOXYPODOPHYLLOTOXIN] the figure was 8.9 µg/mL (≈ 22.3 µM).

Tested on in another data set: not listed separately
Description: Cytotoxicity against human U373 cells. In kind it is functional, U-373MG ATCC. As to conditions: U373 MG, read-out: ED50 (the source's name).
Take `COc1cc(-c2c3c(cc4cc5c(cc24)OCO5)COC3=O)cc(OC)c1OC` [DEOXYDEHYDROPODOPHYLLOTOXIN]: the EC50 was more than 20 µg/mL.
The same measure, in the same setting: the figure for `COc1cc([C@@H]2c3cc4c(cc3C[C@@H]3COC(=O)[C@H]32)OCO4)cc(OC)c1OC` [ISODEOXYPODOPHYLLOTOXIN] is 2.9 µg/mL (≈ 7.28 µM).

In the next data set the test system is ZR-75-1. Description: Cytotoxicity against human ZR-75-1 cells. In kind it is functional. As to conditions: read-out: ED50 (the source's name).
As for `COc1cc(-c2c3c(cc4cc5c(cc24)OCO5)COC3=O)cc(OC)c1OC` [DEOXYDEHYDROPODOPHYLLOTOXIN], the EC50 was more than 20 µg/mL.
The same measure, in the same setting: the figure for `COc1cc([C@@H]2c3cc4c(cc3C[C@@H]3COC(=O)[C@H]32)OCO4)cc(OC)c1OC` [ISODEOXYPODOPHYLLOTOXIN] is 13.2 µg/mL (≈ 33.1 µM).

Tested on in a further data set: not listed separately
The experiment in a line: Antimitotic activity in rat ASK cells assessed as reversal of astrocyte formation at 0.16 ug/mL. In kind it is functional.
Details: not given
Put shortly: as §1
Take `COc1cc([C@@H]2c3cc4c(cc3C[C@@H]3COC(=O)[C@H]32)OCO4)cc(OC)c1OC` [ISODEOXYPODOPHYLLOTOXIN]: the Activity was found to be 0%.

A further data set relates to LNCaP. Description: Cytotoxicity against human LNCAP cells. The data set is classed as functional. The following applies: read-out: ED50 (the source's name).
On to `COc1cc(-c2c3c(cc4cc5c(cc24)OCO5)COC3=O)cc(OC)c1OC` [DEOXYDEHYDROPODOPHYLLOTOXIN], for which the EC50 worked out at 11.6 µg/mL (≈ 29.4 µM).
The same measure, in the same setting: the figure for `COc1cc([C@@H]2c3cc4c(cc3C[C@@H]3COC(=O)[C@H]32)OCO4)cc(OC)c1OC` [ISODEOXYPODOPHYLLOTOXIN] is 12 µg/mL (≈ 30.1 µM).

Tested on in the next data set: not listed separately
The experiment in a line: Antimitotic activity in rat ASK cells assessed as reversal of astrocyte formation at 0.8 ug/mL. In kind it is functional.
Details: not given
Put shortly:
as §1
Turning to `COc1cc(-c2c3c(cc4cc5c(cc24)OCO5)COC3=O)cc(OC)c1OC` [DEOXYDEHYDROPODOPHYLLOTOXIN], the Activity is 0%.
As to `COc1cc([C@@H]2c3cc4c(cc3C[C@@H]3COC(=O)[C@H]32)OCO4)cc(OC)c1OC` [ISODEOXYPODOPHYLLOTOXIN], the Activity stood at 0%.

Another data set has as its system KB. The experiment in a line: Cytotoxicity against human KB cells. In kind it is functional. As to conditions: read-out: ED50 (the source's name).
For `COc1cc(-c2c3c(cc4cc5c(cc24)OCO5)COC3=O)cc(OC)c1OC` [DEOXYDEHYDROPODOPHYLLOTOXIN], the EC50 was found to be 11.4 µg/mL (≈ 28.9 µM).
With `COc1cc([C@@H]2c3cc4c(cc3C[C@@H]3COC(=O)[C@H]32)OCO4)cc(OC)c1OC` [ISODEOXYPODOPHYLLOTOXIN], the EC50 amounted to 6.7 µg/mL (≈ 16.8 µM).

In another data set the test system is Lu1. Description: Cytotoxicity against human Lu1 cells. In kind it is functional. The following applies: read-out: ED50 (the source's name).
Consider `COc1cc(-c2c3c(cc4cc5c(cc24)OCO5)COC3=O)cc(OC)c1OC` [DEOXYDEHYDROPODOPHYLLOTOXIN], for which the EC50 was 18.8 µg/mL (≈ 47.7 µM).
On the same count and under the same terms, with `COc1cc([C@@H]2c3cc4c(cc3C[C@@H]3COC(=O)[C@H]32)OCO4)cc(OC)c1OC` [ISODEOXYPODOPHYLLOTOXIN] the figure was 15.9 µg/mL (≈ 39.9 µM).

Tested on in a further data set: not listed separately
Description: Antimitotic activity in rat ASK cells assessed as reversal of astrocyte formation at 4 ug/mL. The data set is classed as functional.
Details: not given
The method in brief:
as §1
Turning to `COc1cc(-c2c3c(cc4cc5c(cc24)OCO5)COC3=O)cc(OC)c1OC` [DEOXYDEHYDROPODOPHYLLOTOXIN], the Activity is reported as 0%.
In the case of `COc1cc([C@@H]2c3cc4c(cc3C[C@@H]3COC(=O)[C@H]32)OCO4)cc(OC)c1OC` [ISODEOXYPODOPHYLLOTOXIN], the Activity worked out at 0%.

In a further data set the test system is A-431. Description: Cytotoxicity against human A431 cells. In kind it is functional. The following applies: read-out: ED50 (the source's name).
Consider `COc1cc(-c2c3c(cc4cc5c(cc24)OCO5)COC3=O)cc(OC)c1OC` [DEOXYDEHYDROPODOPHYLLOTOXIN], for which the EC50 was determined as 6.2 µg/mL (≈ 15.7 µM).
Same read-out and setting: the figure for `COc1cc([C@@H]2c3cc4c(cc3C[C@@H]3COC(=O)[C@H]32)OCO4)cc(OC)c1OC` [ISODEOXYPODOPHYLLOTOXIN] is 6.2 µg/mL (≈ 15.6 µM).

Tested on in another data set: not listed separately
The experiment in a line: Antimitotic activity in rat ASK cells assessed as reversal of astrocyte formation at 0.032 ug/mL. In kind it is functional.
Details: not given
The method in brief: as §1
For `COc1cc([C@@H]2c3cc4c(cc3C[C@@H]3COC(=O)[C@H]32)OCO4)cc(OC)c1OC` [ISODEOXYPODOPHYLLOTOXIN], the Activity is listed as 0%.
